Format in all cases: functional
Assay [1] deals with BL13/0. The assay can be described thus: Concentration to inhibit growth of BL13/0 cell lines. Conditions: Homo sapiens. In short, it runs like this:
(§1)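 Human tumor lines grown as monolayers in RPMI 1640 with 10% FCS plus penicillin/streptomycin, at 37 °C under 7.5% CO₂, 5% O₂, 85% N₂. Cells were seeded at 5000 per well and left 24 h, then exposed for 96 h at 37 °C to complexes (saline-dissolved, final 0–200 μM). Viability was read by MTT (570 nm) or SRB (570 nm) against untreated controls, with 4 or 6 replicates. IC50 was taken from dose–response curves.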

Assay [2] relates to DU-145. The assay can be described thus: Concentration to inhibit growth of DU145 cell lines. Conditions: Homo sapiens. In short, it runs like this:
as §1

The test system of assay [3] is PC-9. The assay can be described thus: Concentration to inhibit growth of PC9 cell lines. Conditions: Homo sapiens. In short, it runs like this: as §1
Assay [4] can be described thus: Concentration to inhibit growth of PC9-cisR cell lines. Conditions: Homo sapiens; PC-9. In short, it runs like this:
as §1

For “8,8-Platinum dichloro-7-ethyl-(6S)-1,7-diazoniabicyclo[4.2.1]nonane”, the Mean IC50 in assay [1] turned out to be 19 µM; in assay [2] it was 21.3 µM; in assay [3] it was 31 µM; in assay [4], 79.7 µM.
Take “8,8-Platinumdichloro-7,7-dimethyl-(6R)-1,7-diazoniabicyclo[4.2.1]nonane”: the Mean IC50 in assay [1] was 7.7 µM; in assay [2] it was 7.3 µM; in assay [3], 13.5 µM; in assay [4], 29.3 µM.
The corresponding values for “8,8-Platinumdichloro-7,7-dimethyl-(6S)-1,7-diazoniabicyclo[4.2.1]nonane” are 10.2 µM, 11.5 µM, 11.8 µM and 28.7 µM.
In the case of “8,8-Platinumdichloro-7-ethyl-(6R)-1,7-diazoniabicyclo[4.2.1]nonane”, the Mean IC50 in assay [1] came to 7.4 µM; in assay [2], 9.5 µM; in assay [3], 20 µM; in assay [4], 44 µM.
The matching figures for “8,8-Platinumdichloro-7-methyl-(6S)-1,7-diazoniabicyclo[4.2.1]nonane”: 11.7 µM, 10.1 µM, 13.7 µM and 38.3 µM.
“8,8-platinumdichloro-(6R)-1,7-diazoniabicyclo[4.2.1]nonane”: the Mean IC50 in assay [1] is 1.3 µM; in assay [2], 2.9 µM; in assay [3], 5.9 µM; in assay [4], 16 µM.
For CISPLATIN, the Mean IC50 in assay [1] is 1.9 µM; in assay [2], 1.8 µM; in assay [3], 1.4 µM; in assay [4], 11.7 µM.

Values taken from ChEMBL document CHEMBL1130197, “Preparation, characterization, DNA binding, and in vitro cytotoxicity of the enantiomers of the platinum(II) complexes N-methyl-, N-ethyl- and N,N-dimethyl-(R)- and -(S)-3-aminohexahydroazepinedichloroplatinum(II)” (1997).
